According to PubChem BioAssay:
Calls of active or inactive are those of the source.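 The calls were made as follows, unless noted: active = potentiation averaged over duplicate wells exceeding buffer-only control mean by more than 3 SD; inactive = the rest.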

Test system: not listed separately
Test: thallium flux activation in parental CHO cells, counter-screen for KCNQ1 potentiator project (AID 493006;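 active = duplicate-averaged activation above buffer control mean plus 5 SD of those controls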)
Conditions: parental CHO-K1 cells, FluxOR thallium flux, at 10 µM; stronger effect = higher value
Summary of the method: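 Test system: parental CHO-K1 cells, FluxOR dye-loaded / Probe or stimulus: potassium plus thallium depolarizing stimulus, 5x stock 12.5 mM K2SO4, Tl2SO4 / Timing: overnight 37 °C plating, 90 min dye, 20 min dark compound / Measured by: kinetic thallium-flux fluorescence / Read-out: max-minus-min fluorescence over baseline, percent of buffer-to-R-L3 span / Benchmarks: buffer and R-L3 controls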

Compound | outcome | activation
CCOC(=O)c1c(NC(=S)NCc2ccccc2)sc2c1CCN(C(=O)OCC)C2 | inactive | 
C/C(CCc1oc2c(Br)cc(Br)cc2c1-c1ccc(C)o1)=N\O | inactive | 
Cc1cc(/C=N/NC(=O)c2cccs2)c(C)n1-c1ccccc1 | inactive | 
CC(=O)NC(CC(=O)O)C(=O)O (stereo not given) | inactive | 
NC(=S)Nc1nc2ccccc2s1 |  | 165% (active)
O=Cc1c(F)cccc1N1CCCC1 | inactive | 
Cc1ccc(C)c2sc(NC(=O)c3nc4ccccc4s3)nc12 | inactive | 
N=C1S/C(=C\c2ccc(-c3cccc(Cl)c3)o2)C(=O)N1c1nccs1 | inactive | 
CCNC(=S)/N=C(\N)Nc1nc(C)c2cc(C)ccc2n1 | inactive | 
Cc1ccc2nc(N3CCN(Cc4ccc(F)cc4)C3=O)c(C)cc2c1 | inactive | 
CCCOc1ccc(Cc2nc(N)nc(N)n2)cc1 | inactive | 
c1ccc(-n2cnc3cc(NCc4cccs4)ccc32)cc1 | inactive | 
S=c1[nH]cnc2scc(-c3ccc(Cl)cc3)c12 |  | 158% (active)
COc1ccc(-c2oc3ccccc3c(=O)c2OC(C)=O)cc1 |  | 144% (active)
O=c1[nH]sc2ccccc12 | inactive | 
CCOc1ccc(NC(=O)C2CCN(S(=O)(=O)c3cccnc3)CC2)cc1 | inactive | 
COCCCn1c(=S)[nH]c2sc3c(c2c1=O)CCCC3 |  | 366% (active)
CC(=O)NC(NC(C)=O)c1ccc(N(C)C)cc1 | inactive | 
C=CCn1c(O)c(N=NC(=S)Nc2cccc(OC)c2)c2ccccc21 |  | 186% (active)
O=C(Nc1nnc(-c2ccc3c(c2)CCCC3)o1)c1ccccc1Cl |  | 184% (active)

Compound | outcome | activation
CCOC(=O)CSc1nc2ccccc2n2c(C)nnc12 | inactive | 
Cc1sc(-n2c(C)cc(/C=C3\SC(=S)NC3=O)c2C)c(C#N)c1C |  | 145% (active)
COc1ccc(CN(C)C(=O)c2cccc(NS(=O)(=O)c3ccccc3)c2)cc1F | inactive | 
Cc1cnc(NC(=O)c2ccc(-c3nc4ccccc4s3)o2)s1 | inactive | 
OC(CNC1CCCCC1)COCCOc1ccc(Br)cc1 (stereo not given) | inactive | 
COc1ccc(CN(C)CC(=O)Nc2ccc(Cl)cc2C(F)(F)F)c(OC)c1 | inactive | 
CCOc1ccc(-c2c(=O)n(O)c3ccccc3[n+]2[O-])cc1 |  | 224% (active)
O=C(CNC(=O)c1ccccc1)NCc1ccc(Cl)cc1 | inactive | 
COc1ccc(CN2C(=O)C(C)S/C2=N/N=C/c2ccco2)cc1 (stereo not given) | inactive | 
COc1ccc(-n2nnnc2-c2ccccc2)cc1 | inactive | 
O=C(c1ccc(-c2ccccc2)cc1)N1CCCC1 |  | 188% (active)
CCc1nnc(NC(=O)CSc2n[nH]c(-c3ccccc3O)n2)s1 | inactive | 
COc1cccc(C2=NOC(C(=O)NCc3cccs3)C2)c1 (stereo not given) | inactive | 
COc1ccc(NC(=S)NC(=O)c2csnn2)cc1 |  | 213% (active)
Cc1sc2nc(CSc3ccccc3)nc(N3CCN(C)CC3)c2c1C | inactive | 
CCCc1ccc2oc(C(=O)N(C)CCn3ccnc3C)c(C)c2c1 | inactive | 
CCOC(=O)/C(C)=N/NC(=O)c1cccc([N+](=O)[O-])c1 |  | 170% (active)
Cc1sc(NC(=O)CS(=O)(=O)c2ccccc2)c(C#N)c1C | inactive | 
O=C(NCCN1CCOCC1)[C@H](Cc1ccccc1)N1C(=O)c2ccccc2C1=O | inactive | 
CCOC(=O)c1[nH]c(C=O)c(C(=O)OCC)c1C | inactive | 

Target: Potassium voltage-gated channel subfamily KQT member 1 (Homo sapiens) (UniProt P51787)
Test: KCNQ1 potassium channel potentiators, confirmation, FluxOR thallium flux, CHO cells, duplicates (AID 493007);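 as to outcome: cells depolarized by a potassium plus thallium sulfate stimulus after compound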;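 as to potentiation: 0% = buffer-only wells and 100% = R-L3 activator control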
Conditions: KCNQ1 cell line, FluxOR thallium flux fluorescence, at 10 µM; stronger effect = higher value, % of reference activator effect, buffer zero
Summary of the method: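 Assay system: CHO cells carrying KCNQ1 | Controls: Buffer and R-L3 controls | Schedule: FluxOR dye loading 90 min, compound exposure 20 min, room temperature | Read-out: Baseline-normalized fluorescence change, percent of buffer-to-R-L3 range | Replicates: Each compound tested in duplicate | Technique: Kinetic thallium influx fluorescence with FluxOR dye, 10 s baseline, 110 s post-stimulus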

Chain of Potassium voltage-gated channel subfamily KQT member 1 (Homo sapiens) (P51787 whole entry, looked up): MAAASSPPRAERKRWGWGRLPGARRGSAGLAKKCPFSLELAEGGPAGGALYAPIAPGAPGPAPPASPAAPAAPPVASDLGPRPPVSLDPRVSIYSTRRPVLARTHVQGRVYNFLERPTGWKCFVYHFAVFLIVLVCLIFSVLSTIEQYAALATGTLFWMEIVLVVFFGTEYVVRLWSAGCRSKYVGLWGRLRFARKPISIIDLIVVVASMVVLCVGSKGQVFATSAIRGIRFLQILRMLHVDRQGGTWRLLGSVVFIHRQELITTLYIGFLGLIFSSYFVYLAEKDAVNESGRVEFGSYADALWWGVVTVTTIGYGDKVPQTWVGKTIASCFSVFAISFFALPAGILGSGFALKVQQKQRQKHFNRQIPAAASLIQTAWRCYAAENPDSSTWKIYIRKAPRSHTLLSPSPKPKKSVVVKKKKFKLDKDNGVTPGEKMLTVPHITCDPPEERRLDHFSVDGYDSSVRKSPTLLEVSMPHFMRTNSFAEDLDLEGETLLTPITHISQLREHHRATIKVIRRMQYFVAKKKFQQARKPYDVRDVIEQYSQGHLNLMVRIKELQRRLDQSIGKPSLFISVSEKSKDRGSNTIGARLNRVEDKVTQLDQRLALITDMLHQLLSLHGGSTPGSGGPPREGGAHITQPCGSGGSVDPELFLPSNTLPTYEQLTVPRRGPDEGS

Compound | outcome | potentiation
CCOC(=O)c1c(NC(=S)NCc2ccccc2)sc2c1CCN(C(=O)OCC)C2 | inactive | 
C/C(CCc1oc2c(Br)cc(Br)cc2c1-c1ccc(C)o1)=N\O | inactive | 
Cc1cc(/C=N/NC(=O)c2cccs2)c(C)n1-c1ccccc1 | inactive | 
CC(=O)NC(CC(=O)O)C(=O)O (stereo not given) | inactive | 
NC(=S)Nc1nc2ccccc2s1 |  | 54.5% (active)
O=Cc1c(F)cccc1N1CCCC1 | inactive | 
Cc1ccc(C)c2sc(NC(=O)c3nc4ccccc4s3)nc12 |  | 18% (active)
N=C1S/C(=C\c2ccc(-c3cccc(Cl)c3)o2)C(=O)N1c1nccs1 |  | 19% (active)
CCNC(=S)/N=C(\N)Nc1nc(C)c2cc(C)ccc2n1 | inactive | 
Cc1ccc2nc(N3CCN(Cc4ccc(F)cc4)C3=O)c(C)cc2c1 | inactive | 
CCCOc1ccc(Cc2nc(N)nc(N)n2)cc1 | inactive | 
c1ccc(-n2cnc3cc(NCc4cccs4)ccc32)cc1 | inactive | 
S=c1[nH]cnc2scc(-c3ccc(Cl)cc3)c12 |  | 47% (active)
COc1ccc(-c2oc3ccccc3c(=O)c2OC(C)=O)cc1 | inactive | 
O=c1[nH]sc2ccccc12 | inactive | 
CCOc1ccc(NC(=O)C2CCN(S(=O)(=O)c3cccnc3)CC2)cc1 | inactive | 
COCCCn1c(=S)[nH]c2sc3c(c2c1=O)CCCC3 |  | 138% (active)
CC(=O)NC(NC(C)=O)c1ccc(N(C)C)cc1 | inactive | 
C=CCn1c(O)c(N=NC(=S)Nc2cccc(OC)c2)c2ccccc21 |  | 85.5% (active)
O=C(Nc1nnc(-c2ccc3c(c2)CCCC3)o1)c1ccccc1Cl |  | 83% (active)

Compound | outcome | potentiation
CCOC(=O)CSc1nc2ccccc2n2c(C)nnc12 | inactive | 
Cc1sc(-n2c(C)cc(/C=C3\SC(=S)NC3=O)c2C)c(C#N)c1C |  | 36% (active)
COc1ccc(CN(C)C(=O)c2cccc(NS(=O)(=O)c3ccccc3)c2)cc1F | inactive | 
Cc1cnc(NC(=O)c2ccc(-c3nc4ccccc4s3)o2)s1 | inactive | 
OC(CNC1CCCCC1)COCCOc1ccc(Br)cc1 (stereo not given) | inactive | 
COc1ccc(CN(C)CC(=O)Nc2ccc(Cl)cc2C(F)(F)F)c(OC)c1 |  | 37.5% (active)
CCOc1ccc(-c2c(=O)n(O)c3ccccc3[n+]2[O-])cc1 |  | 59.5% (active)
O=C(CNC(=O)c1ccccc1)NCc1ccc(Cl)cc1 | inactive | 
COc1ccc(CN2C(=O)C(C)S/C2=N/N=C/c2ccco2)cc1 (stereo not given) | inactive | 
COc1ccc(-n2nnnc2-c2ccccc2)cc1 | inactive | 
O=C(c1ccc(-c2ccccc2)cc1)N1CCCC1 |  | 217% (active)
CCc1nnc(NC(=O)CSc2n[nH]c(-c3ccccc3O)n2)s1 | inactive | 
COc1cccc(C2=NOC(C(=O)NCc3cccs3)C2)c1 (stereo not given) | inactive | 
COc1ccc(NC(=S)NC(=O)c2csnn2)cc1 |  | 71% (active)
Cc1sc2nc(CSc3ccccc3)nc(N3CCN(C)CC3)c2c1C | inactive | 
CCCc1ccc2oc(C(=O)N(C)CCn3ccnc3C)c(C)c2c1 | inactive | 
CCOC(=O)/C(C)=N/NC(=O)c1cccc([N+](=O)[O-])c1 |  | 49% (active)
Cc1sc(NC(=O)CS(=O)(=O)c2ccccc2)c(C#N)c1C | inactive | 
O=C(NCCN1CCOCC1)[C@H](Cc1ccccc1)N1C(=O)c2ccccc2C1=O |  | 26% (active)
CCOC(=O)c1[nH]c(C=O)c(C(=O)OCC)c1C | inactive | 
